Test [1] concerns Cerebral cortex neuron. In words: Induction of glutamate release in Swiss Webster mouse immature cerebrocortical neuron assessed as increase in glutamate release at 30 to 100 nM incubated for 2 hrs by HPLC based fluorescence method. The class given is functional, cell-based. The conditions noted are these: dose 30-100 nM. The procedure, abridged: (§1)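 Cortical neurons at 5 DIV in 96-well plates. Medium saved and cells washed in Locke's buffer, pH 7.4. Exposure in that buffer for 2 h at 22 °C, then three washes and return to the saved medium for 22 h at 37 °C. Medium then collected, derivatized with o-phthaldialdehyde and analysed by HPLC with fluorescence detection.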

Test [2] is described as follows: Induction of glutamate release in Swiss Webster mouse immature cerebrocortical neuron assessed as increase in glutamate release at 30 nM incubated for 2 hrs by HPLC based fluorescence method. The test is classed as functional, Cerebral cortex neuron. The procedure, abridged: as §1
Test [3] concerns the target RAC-alpha serine/threonine-protein kinase (Mus musculus) (UniProt P31750). In words: Activation of Akt signalling pathway in Swiss Webster mouse immature cerebrocortical neuron assessed as increase in AKT phosphorylation of Ser473 by measuring fold change at […] incubated for 24 hrs by western blot analysis. The class given is cell-based. Particulars: filed as activator, dose lower 10.0 µM. For orientation: A western blot detects proteins with antibodies after separation by electrophoresis.

The nature of test [4]: Induction of aspartate release in Swiss Webster mouse immature cerebrocortical neuron assessed as increase in aspartate concentration at 100 nM incubated for 2 hrs by HPLC based fluorescence method. The test is classed as functional, Cerebral cortex neuron. The procedure, abridged: as §1
Test [5] concerns the target Serine/threonine-protein kinase mTOR (Mus musculus) (UniProt Q9JLN9). In words: Activation of mTOR signalling pathway in Swiss Webster mouse immature cerebrocortical neuron assessed as increase in mTOR phosphorylation at Ser2448 at […] incubated for 3 hrs by western blot analysis. The test is classed as cell-based. Particulars: filed as activator.
For test [6], the target named is BDNF/NT-3 growth factors receptor (Homo sapiens) (UniProt Q16620). In words: Activation of full length isoform of TrkB receptor (unknown origin) expressed in mouse cerebrocortical neuron assessed as increase in neurite length at 30 nM incubated for 24 hrs by DiI dye based microscopic analysis. The class given is cell-based. Particulars: filed as activator. Summed up:
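E16 mouse cortical neurons plated at 0.5 × 10^6/well and lipofected 2 h after plating with 0.5 µg gene-of-interest plasmid or empty vector plus 0.25 µg GFP plasmid. 30 nM or vehicle added 3 h after transfection. Neurons imaged at DIV-2.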

Test [7] concerns Cerebral cortex neuron. In words: Induction of BDNF release in Swiss Webster mouse immature cerebrocortical neuron assessed as increase in BDNF release at 100 to 3000 nM incubated for 4 days by sandwich ELISA method. The test is classed as functional, cell-based. Particulars: dose 100-3000 nM, time 4.0 day. The procedure, abridged: (§2)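 In situ sandwich ELISA. Plates coated overnight at 4 °C with anti-BDNF capture antibody, then blocked. Immature cortical neurons plated directly in the wells with BDNF standards and treated from 3 h after plating; 50 mM KCl served as comparator. After 4 days cells were washed off with TBST, and bound BDNF was detected with a polyclonal antibody for 2 h at RT.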
A general note: An ELISA detects its analyte on a solid surface through an enzyme-linked reagent.

Test [8] in a line: Induction of aspartate release in Swiss Webster mouse immature cerebrocortical neuron assessed as increase in aspartate concentration at 30 nM incubated for 2 hrs by HPLC based fluorescence method. The test is classed as functional, Cerebral cortex neuron. The procedure, abridged:
as §1

Test [9] is described as follows: (§3) Induction of BDNF release in Swiss Webster mouse immature cerebrocortical neuron assessed as increase in BDNF release incubated for 4 days by sandwich ELISA method. The test is classed as functional, cell-based. Particulars: Cerebral cortex neuron, 96 h. Summed up: as §2
Test [10] concerns Cerebral cortex neuron. Described as §3. The class given is functional, cell-based. Particulars: time 4.0 day, DDE = dose-dependent effect. The procedure, abridged:
as §2

Test [11] can be described thus: Induction of glutamate release in Swiss Webster mouse immature cerebrocortical neuron assessed as increase in glutamate release at 100 nM incubated for 2 hrs by HPLC based fluorescence method. The test is classed as functional, Cerebral cortex neuron. Summed up: as §1
In test [12] the test system is Cerebral cortex neuron. In words: Induction of BDNF release in Swiss Webster mouse immature cerebrocortical neuron assessed as increase in BDNF synthesis at 30 nM incubated for 30 mins by western blot analysis. The class given is functional, cell-based. The procedure, abridged: (§4)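 DIV-1 cortical neurons in six-well plates exposed to 30 nM for 30 min at 37 °C. Where antagonists were used, 15 min preincubation. Exposure stopped on ice, cells washed in cold PBS and lysed 30 min at 4 °C. Protein measured by Bradford. Equal protein run on 10% SDS-PAGE, blotted to PVDF, probed with specific antibodies, ECL detection.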

Test [13] deals with BDNF/NT-3 growth factors receptor (Mus musculus) (UniProt P15209). In words: Activation of TrkB receptor in Swiss Webster mouse immature cerebrocortical neuron assessed as phosphorylation of TrkB at Tyr516 residue at 30 nM incubated for 30 mins by western blot analysis. The conditions noted are these: filed as activator. The class given is cell-based. The procedure, abridged: as §4
Sequence of BDNF/NT-3 growth factors receptor (Mus musculus) (P15209 whole entry): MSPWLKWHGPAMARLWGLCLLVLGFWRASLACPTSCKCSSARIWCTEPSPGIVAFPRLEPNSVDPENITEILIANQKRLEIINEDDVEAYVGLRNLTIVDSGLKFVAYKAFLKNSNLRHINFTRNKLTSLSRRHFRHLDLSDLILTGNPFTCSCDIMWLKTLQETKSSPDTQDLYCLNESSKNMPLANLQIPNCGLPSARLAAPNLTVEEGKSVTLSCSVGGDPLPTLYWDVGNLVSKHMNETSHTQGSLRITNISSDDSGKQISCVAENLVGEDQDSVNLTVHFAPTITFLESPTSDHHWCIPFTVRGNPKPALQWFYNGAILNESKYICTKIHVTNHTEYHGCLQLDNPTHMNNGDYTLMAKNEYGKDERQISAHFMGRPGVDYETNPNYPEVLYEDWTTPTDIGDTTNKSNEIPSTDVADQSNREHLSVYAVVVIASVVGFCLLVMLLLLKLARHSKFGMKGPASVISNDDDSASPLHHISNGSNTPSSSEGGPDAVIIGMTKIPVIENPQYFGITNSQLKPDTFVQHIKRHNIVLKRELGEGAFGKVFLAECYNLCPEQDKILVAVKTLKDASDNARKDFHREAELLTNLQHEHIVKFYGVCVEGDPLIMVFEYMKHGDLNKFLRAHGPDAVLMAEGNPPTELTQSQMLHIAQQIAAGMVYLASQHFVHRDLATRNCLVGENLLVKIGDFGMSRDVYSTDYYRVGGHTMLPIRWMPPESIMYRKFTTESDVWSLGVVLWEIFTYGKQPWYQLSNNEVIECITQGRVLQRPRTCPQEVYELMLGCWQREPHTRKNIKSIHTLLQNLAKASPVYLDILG

Activity calls are given as the source filed them. The calls are words filed in the database; no cut-off is given here.

By EC50 is commonly meant the concentration that produces a half-maximal response.

Sequence of BDNF/NT-3 growth factors receptor (Homo sapiens) (Q16620 32-822 limits assumed): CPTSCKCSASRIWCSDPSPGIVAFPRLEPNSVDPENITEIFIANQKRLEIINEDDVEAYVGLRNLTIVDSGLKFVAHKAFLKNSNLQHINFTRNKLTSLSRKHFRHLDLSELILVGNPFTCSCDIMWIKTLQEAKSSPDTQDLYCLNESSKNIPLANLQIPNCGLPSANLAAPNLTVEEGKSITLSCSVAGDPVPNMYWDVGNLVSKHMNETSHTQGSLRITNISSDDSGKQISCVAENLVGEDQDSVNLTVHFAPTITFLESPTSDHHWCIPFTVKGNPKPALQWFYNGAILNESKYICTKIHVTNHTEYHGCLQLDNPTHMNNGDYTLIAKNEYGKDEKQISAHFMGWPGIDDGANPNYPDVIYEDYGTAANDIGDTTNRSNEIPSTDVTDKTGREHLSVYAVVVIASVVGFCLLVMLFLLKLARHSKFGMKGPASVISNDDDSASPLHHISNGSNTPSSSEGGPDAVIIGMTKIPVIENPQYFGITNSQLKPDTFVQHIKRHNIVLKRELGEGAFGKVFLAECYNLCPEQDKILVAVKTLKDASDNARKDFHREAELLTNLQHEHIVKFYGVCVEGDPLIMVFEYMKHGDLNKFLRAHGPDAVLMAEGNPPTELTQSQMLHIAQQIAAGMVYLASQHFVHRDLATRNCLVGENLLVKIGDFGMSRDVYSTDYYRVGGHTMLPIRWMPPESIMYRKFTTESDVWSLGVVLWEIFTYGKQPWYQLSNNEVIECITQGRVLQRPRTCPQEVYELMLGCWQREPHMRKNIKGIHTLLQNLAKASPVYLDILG
Sequence of RAC-alpha serine/threonine-protein kinase (Mus musculus) (P31750 whole entry): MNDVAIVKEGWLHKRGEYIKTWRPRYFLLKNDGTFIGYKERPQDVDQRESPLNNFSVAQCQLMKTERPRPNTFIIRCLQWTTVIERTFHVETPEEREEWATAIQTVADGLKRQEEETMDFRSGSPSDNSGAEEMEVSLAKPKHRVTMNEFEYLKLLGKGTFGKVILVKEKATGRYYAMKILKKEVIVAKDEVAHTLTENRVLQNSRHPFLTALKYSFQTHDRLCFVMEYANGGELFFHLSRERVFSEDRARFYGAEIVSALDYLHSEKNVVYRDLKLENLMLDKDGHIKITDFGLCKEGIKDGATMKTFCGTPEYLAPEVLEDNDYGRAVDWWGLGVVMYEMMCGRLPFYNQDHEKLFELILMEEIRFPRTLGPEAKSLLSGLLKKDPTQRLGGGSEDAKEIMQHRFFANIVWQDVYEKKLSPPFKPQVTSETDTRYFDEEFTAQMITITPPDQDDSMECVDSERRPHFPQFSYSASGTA

For the molecule `C=C1CC(=O)N[C@@H](C)C(=O)N(C)[C@@H](C(C)C)C(=O)NCC(=O)O[C@@H](/C(C)=C/C(C)=C/C(C)(C)C)[C@@H]1C` [ANTILLATOXIN], the outcome in test [1], in test [6], in test [7], in test [12] and in test [13] was Active. Also, the Activity in test [2] was 2.32 µM; in test [4], 1.73 µM; in test [8] it was 1.81 µM; in test [10], “Dde”; in test [11], 2.07 µM. The results for the fold change (FC) in [3] and in [5] were 3 and 2, respectively. Moreover, in [9], the EC50 came to 450 nM.

The values are drawn from ChEMBL document CHEMBL5143611, “Antillatoxin-Stimulated Neurite Outgrowth Involves the Brain-Derived Neurotrophic Factor (BDNF) - Tropomyosin Related Kinase B (TrkB) Signaling Pathway” (J Nat Prod, 2022).
